The source made the active and inactive calls. No cut-off for these calls is given here.
Legend:
[1] = molecular target: T1, Interleukin-1 receptor-associated kinase 1 (Homo sapiens, UniProt P51617); assay: Inhibition of recombinant IRAK1 (unknown origin) by Invitrogen adapta assay
Target sequence in this assay (P51617 whole entry): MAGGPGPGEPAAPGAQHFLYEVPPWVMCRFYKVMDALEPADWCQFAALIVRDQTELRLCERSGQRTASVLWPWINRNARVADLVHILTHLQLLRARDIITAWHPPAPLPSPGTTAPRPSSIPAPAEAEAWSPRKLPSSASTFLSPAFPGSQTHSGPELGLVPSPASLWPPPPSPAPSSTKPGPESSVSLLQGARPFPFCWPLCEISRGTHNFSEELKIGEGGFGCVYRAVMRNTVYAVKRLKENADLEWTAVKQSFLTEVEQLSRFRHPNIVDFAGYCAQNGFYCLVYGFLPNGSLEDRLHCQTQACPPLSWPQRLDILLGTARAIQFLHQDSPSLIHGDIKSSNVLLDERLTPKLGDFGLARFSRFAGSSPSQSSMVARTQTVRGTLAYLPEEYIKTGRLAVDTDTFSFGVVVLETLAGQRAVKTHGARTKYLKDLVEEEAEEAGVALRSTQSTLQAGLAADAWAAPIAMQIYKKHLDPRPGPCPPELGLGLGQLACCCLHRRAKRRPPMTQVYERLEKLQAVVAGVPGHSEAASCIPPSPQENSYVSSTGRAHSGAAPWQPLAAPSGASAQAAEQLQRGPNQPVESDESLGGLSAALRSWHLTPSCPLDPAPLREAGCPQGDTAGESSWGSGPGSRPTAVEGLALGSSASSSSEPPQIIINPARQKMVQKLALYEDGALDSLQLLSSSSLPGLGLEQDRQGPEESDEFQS

TMD8 = assay: Cytotoxicity against human TMD8 cells expressing MYD88 mutant assessed as cell killing measured after 72 hrs by CellTiter-Glo luminescent cell viability assay; format: functional, cell-based
Outline: (§1)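 Cells were exposed to inhibitors for 72 h, and viability was read by CellTiter-Glo luminescence. EC50 values were derived from dose–response curves.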

RPMI-8226 = assay: Cytotoxicity against human RPMI-8226 cells expressing MYD88 mutant assessed as cell killing measured after 72 hrs by CellTiter-Glo luminescent cell viability assay; format: functional, cell-based; outline: as §1
OCI-LY19 = assay: Cytotoxicity against human OCILY19 cells expressing MYD88 mutant assessed as cell killing measured after 72 hrs by CellTiter-Glo luminescent cell viability assay; format: functional, cell-based; outline: as §1
OCI-Ly3 = assay: Cytotoxicity against human OCILY3 cells expressing MYD88 mutant assessed as cell killing measured after 72 hrs by CellTiter-Glo luminescent cell viability assay; format: functional, cell-based; outline: as §1
[2] = molecular target: T1, Interleukin-1 receptor-associated kinase 1; assay: Covalent binding affinity to recombinant IRAK1 (unknown origin) assessed as labeling at Cys302 residue site measured after 2 hrs by LC-MS analysis
Target sequence in this assay (P51617 whole entry, looked up): as the sequence (P51617 whole entry) above

[3] = Cytotoxicity against human HBL1 cells expressing MYD88 mutant assessed as cell killing measured after 72 hrs by CellTiter-Glo luminescent cell viability assay; format: functional, cell-based; outline: as §1
[4] = Cytotoxicity against human BCWM1 cells expressing MYD88 mutant assessed as cell killing measured after 72 hrs by CellTiter-Glo luminescent cell viability assay; format: functional, cell-based; conditions: BCWM1, 72 h; outline: as §1
OCI-Ly7 = assay: Cytotoxicity against human OCILY7 cells expressing MYD88 mutant assessed as cell killing measured after 72 hrs by CellTiter-Glo luminescent cell viability assay; format: functional, cell-based; outline: as §1
[5] = molecular target: T1, Interleukin-1 receptor-associated kinase 1; assay: Inhibition of desthio-biotinylated JH-XIII-39-01 probe binding to IRAK1 in human BCWM1 cells assessed as blocking of IRAK1 pulldown at 5 to 10 uM measured after 90 mins by Western blot based pulldown assay; format: cell-based
Target sequence in this assay (P51617 whole entry, looked up): as the sequence (P51617 whole entry) above

[6] = Cytotoxicity against human MWCL1 cells expressing MYD88 mutant assessed as cell killing measured after 72 hrs by CellTiter-Glo luminescent cell viability assay; format: functional, cell-based; outline: as §1
Ramos = assay: Cytotoxicity against human Ramos cells expressing MYD88 mutant assessed as cell killing measured after 72 hrs by CellTiter-Glo luminescent cell viability assay; format: functional, cell-based; outline: as §1
[7] = molecular target: T2, Interleukin-1 receptor-associated kinase 4 (Homo sapiens, UniProt Q9NWZ3); assay: Inhibition of wild-type human partial length IRAK4 (M1 to S460 residues) expressed in mammalian expression system by Kinomescan method
T2 sequence (Q9NWZ3 whole entry): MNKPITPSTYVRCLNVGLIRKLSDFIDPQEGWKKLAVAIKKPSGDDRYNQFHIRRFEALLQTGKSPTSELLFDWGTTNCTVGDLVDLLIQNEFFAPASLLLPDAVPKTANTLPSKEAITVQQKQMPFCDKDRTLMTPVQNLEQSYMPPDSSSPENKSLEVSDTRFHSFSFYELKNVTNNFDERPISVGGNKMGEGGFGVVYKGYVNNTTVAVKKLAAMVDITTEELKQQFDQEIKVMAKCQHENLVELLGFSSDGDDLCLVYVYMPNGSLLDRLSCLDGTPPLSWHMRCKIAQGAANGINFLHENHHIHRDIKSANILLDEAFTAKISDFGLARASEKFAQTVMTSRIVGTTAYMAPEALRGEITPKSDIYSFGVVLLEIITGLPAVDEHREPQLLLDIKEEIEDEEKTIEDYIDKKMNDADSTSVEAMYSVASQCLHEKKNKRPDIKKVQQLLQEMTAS

[8] = molecular target: T1, Interleukin-1 receptor-associated kinase 1; assay: Inhibition of wild-type human partial length IRAK1 (R194 to S712 residues) expressed in mammalian expression system by Kinomescan method
Target sequence in this assay (P51617 whole entry): as the sequence (P51617 whole entry) above

[9] = molecular target: T1, Interleukin-1 receptor-associated kinase 1; assay: Covalent binding affinity to recombinant IRAK1 (unknown origin) assessed as labeling at Cys307 residue site measured after 2 hrs by LC-MS analysis
Target sequence in this assay (P51617 whole entry, looked up): as the sequence (P51617 whole entry) above

[10] = molecular target: T1, Interleukin-1 receptor-associated kinase 1; assay: Inhibition of desthio-biotinylated JH-XIII-39-01 probe binding to IRAK1 in human BCWM1 cells assessed as blocking of IRAK1 pulldown at 5 uM measured after 90 mins by Western blot based pulldown assay; format: cell-based
Target sequence in this assay (P51617 whole entry, looked up): as the sequence (P51617 whole entry) above

[11] = molecular target: T3, Mitogen-activated protein kinase kinase kinase 19 (Homo sapiens, UniProt Q56UN5); assay: Inhibition of wild-type human partial length YSK4 (T1019 to H1328 residues) expressed in mammalian expression system by Kinomescan method
T3 sequence (Q56UN5 whole entry): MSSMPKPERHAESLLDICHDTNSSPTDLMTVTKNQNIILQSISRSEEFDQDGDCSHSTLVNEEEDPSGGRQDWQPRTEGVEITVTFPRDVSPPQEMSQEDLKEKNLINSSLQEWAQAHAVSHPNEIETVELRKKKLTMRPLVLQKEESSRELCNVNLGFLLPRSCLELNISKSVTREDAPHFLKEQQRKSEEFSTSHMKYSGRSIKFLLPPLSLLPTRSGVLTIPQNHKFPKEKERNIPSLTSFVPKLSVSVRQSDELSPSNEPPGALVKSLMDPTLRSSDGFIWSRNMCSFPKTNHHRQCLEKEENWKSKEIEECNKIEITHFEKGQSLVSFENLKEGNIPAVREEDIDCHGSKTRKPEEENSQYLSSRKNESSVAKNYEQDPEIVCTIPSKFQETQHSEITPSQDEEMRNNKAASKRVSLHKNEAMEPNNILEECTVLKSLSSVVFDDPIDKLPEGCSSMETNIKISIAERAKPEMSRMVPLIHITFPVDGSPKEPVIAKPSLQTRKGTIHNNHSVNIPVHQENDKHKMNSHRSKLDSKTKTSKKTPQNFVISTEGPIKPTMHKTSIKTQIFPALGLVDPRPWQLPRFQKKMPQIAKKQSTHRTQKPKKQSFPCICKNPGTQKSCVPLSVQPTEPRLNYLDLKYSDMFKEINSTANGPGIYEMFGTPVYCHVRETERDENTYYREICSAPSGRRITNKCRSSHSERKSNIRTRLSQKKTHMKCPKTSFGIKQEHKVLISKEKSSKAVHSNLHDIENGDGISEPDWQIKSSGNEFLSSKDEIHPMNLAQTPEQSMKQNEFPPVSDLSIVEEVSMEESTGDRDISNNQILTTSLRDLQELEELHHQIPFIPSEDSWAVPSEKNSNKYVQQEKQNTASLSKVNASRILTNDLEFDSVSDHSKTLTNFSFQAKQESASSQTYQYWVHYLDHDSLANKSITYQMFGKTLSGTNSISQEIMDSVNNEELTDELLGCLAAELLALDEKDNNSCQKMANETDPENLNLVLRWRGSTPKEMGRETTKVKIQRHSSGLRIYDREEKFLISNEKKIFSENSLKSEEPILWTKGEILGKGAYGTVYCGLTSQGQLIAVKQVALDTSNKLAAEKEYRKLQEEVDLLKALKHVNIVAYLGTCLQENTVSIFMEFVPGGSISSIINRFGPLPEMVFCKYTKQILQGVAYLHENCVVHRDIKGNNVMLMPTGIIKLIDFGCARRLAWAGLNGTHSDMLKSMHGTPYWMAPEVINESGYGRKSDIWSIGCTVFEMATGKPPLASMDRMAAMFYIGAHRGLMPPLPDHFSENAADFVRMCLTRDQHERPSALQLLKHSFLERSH

[12] = molecular target: T2, Interleukin-1 receptor-associated kinase 4; assay: Inhibition of IRAK4 (unknown origin) using methylcoumarin-labeled peptide as substrate in presence of ATP by FRET assay
[13] = molecular target: T1, Interleukin-1 receptor-associated kinase 1; assay: Covalent binding affinity to recombinant IRAK1 (unknown origin) assessed as labeling at Cys302/Cys307 residue sites at ratio 3:1 measured after 2 hrs by LC-MS analysis
Target sequence in this assay (P51617 whole entry, looked up): as the sequence (P51617 whole entry) above

[14] = Homo sapiens, OCI-LY19, 72 h, read-out: EC50
[15] = Homo sapiens, OCI-Ly7, 72 h, read-out: EC50
[16] = Homo sapiens, MWCL1, 72 h, read-out: EC50
[17] = Homo sapiens, RPMI-8226, 72 h, read-out: EC50
[18] = Homo sapiens, TMD8, 72 h, read-out: EC50
[19] = Homo sapiens, HBL1, 72 h, read-out: EC50
[20] = Homo sapiens, OCI-Ly3, 72 h, read-out: EC50
[21] = Homo sapiens, Ramos, 72 h, read-out: EC50

CC1NC(=O)NC1CCCCCC(=O)NCCOCCOCCOCCNC(=O)CCN(C)C/C=C/C(=O)Nc1cccc(C(=O)Nc2ccc(NC(=O)c3cccc(-c4ccn[nH]4)n3)cc2)c1 (stereo not given)
IC50 [1]: 0.07 µM

C=CC(=O)Nc1cccc(C(=O)Nc2cccc(NC(=O)c3cccc(-c4ccn[nH]4)n3)c2)c1
EC50 (TMD8; tmd8): Not Active | EC50 (RPMI-8226; rpmi-8226): Not Active | EC50 (OCI-LY19; [14]): 2.9 µM | EC50 (OCI-Ly3; oci-ly3): Not Active | Activity [2]: Active | EC50 ([3]; hbl1): Not Active | EC50 [4]: 12.8 µM | EC50 (OCI-Ly7; [15]): 16.1 µM | inhibition [5]: Active | EC50 [6, 16]: 29 µM | EC50 (Ramos; ramos): Not Active

CN(C)C/C=C/C(=O)Nc1cccc(C(=O)Nc2ccc(Nc3nccc(-c4cccnc4)n3)cc2)c1
IC50 [7]: > 10 µM | IC50 [8]: 0.0142 µM

CCC(=O)Nc1cccc(C(=O)Nc2ccc(NC(=O)c3cccc(-c4ccn[nH]4)n3)cc2)c1
EC50 (TMD8; tmd8): Not Active | EC50 (RPMI-8226; [17]): 31.1 µM | EC50 (OCI-LY19; [14]): 7.79 µM | EC50 (OCI-Ly3; oci-ly3): Not Active | EC50 ([3]; hbl1): Not Active | EC50 [4]: 19.9 µM | EC50 (OCI-Ly7; [15]): 20.7 µM | EC50 ([6]; mwcl1): Not Active | EC50 (Ramos; ramos): Not Active

C=CC(=O)Nc1ccc(C(=O)Nc2ccc(NC(=O)c3cccc(-c4ccn[nH]4)n3)cc2)cc1
EC50 (TMD8; [18]): 5.26 µM | EC50 (RPMI-8226; rpmi-8226): Not Active | Activity [9]: Active | EC50 (OCI-LY19; [14]): 0.71 µM | EC50 (OCI-Ly3; oci-ly3): Not Active | EC50 [3, 19]: 14.6 µM | EC50 [4]: 2.54 µM | EC50 (OCI-Ly7; [15]): 5.16 µM | EC50 [6, 16]: 4.91 µM | EC50 (Ramos; ramos): Not Active

CN(C)C/C=C/C(=O)Nc1cccc(C(=O)Nc2ccc(NC(=O)c3cccc(-c4ccn[nH]4)n3)cc2)c1
EC50 (TMD8; [18]): 10.6 µM | EC50 (RPMI-8226; [17]): 19.8 µM | EC50 (OCI-LY19; [14]): 1.8 µM | EC50 (OCI-Ly3; [20]): 14.3 µM | EC50 [3, 19]: 18.2 µM | EC50 [4]: 5.62 µM | inhibition [10]: Active | EC50 (OCI-Ly7; [15]): 7.65 µM | IC50 [1]: 0.052 µM | EC50 [6, 16]: 8.13 µM | EC50 (Ramos; [21]): 6.99 µM

COc1cc(N2CCOCC2)ccc1NC(=O)c1cccc(-c2ccn[nH]2)n1
IC50 [7]: 0.017 µM | IC50 [8]: 0.009 µM

C=CC(=O)Nc1cccc(C(=O)Nc2ccc(NC(=O)c3cccc(-c4ccn[nH]4)n3)cc2)c1
EC50 (TMD8; [18]): 2.4 µM | EC50 (RPMI-8226; [17]): 5.13 µM | EC50 (OCI-LY19; [14]): 0.59 µM | EC50 (OCI-Ly3; [20]): 9.72 µM | Activity [2]: Active | IC50 [11]: 0.057 µM | IC50 [12]: > 10 µM | EC50 [3, 19]: 12.1 µM | EC50 [4]: 1.02 µM | EC50 (OCI-Ly7; [15]): 2.39 µM | inhibition [5]: Active | EC50 [6, 16]: 3.88 µM | EC50 (Ramos; [21]): 1.79 µM

C=CC(=O)Nc1ccc(C(=O)Nc2cccc(NC(=O)c3cccc(-c4ccn[nH]4)n3)c2)cc1
EC50 (TMD8; tmd8): Not Active | EC50 (RPMI-8226; rpmi-8226): Not Active | EC50 (OCI-LY19; oci-ly19): Not Active | EC50 (OCI-Ly3; oci-ly3): Not Active | Activity [13]: Active | IC50 [12]: > 10 µM | EC50 ([3]; hbl1): Not Active | EC50 [4]: 418 µM | EC50 (OCI-Ly7; oci-ly7): Not Active | EC50 ([6]; mwcl1): Not Active | EC50 (Ramos; ramos): Not Active

Source: ChEMBL document CHEMBL4725474, “Discovery of a Selective, Covalent IRAK1 Inhibitor with Antiproliferative Activity in MYD88 Mutated B-Cell Lymphoma” (ACS Med Chem Lett, 2020)
